Legend:
Type in all cases: functional
Cavia porcellus [1] = species: Cavia porcellus; test: Inhibition of histamine release from sensitized guinea pig chopped lung upon antigen challenge at 10 ug/mL.
Outline: (§1)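 Guinea pigs sensitized to ovalbumin; lungs taken 3 weeks later, perfused with Tyrode, chopped into 0.5-mm cubes. 100-mg aliquots in Tyrode were preincubated 5 min at 37 °C, then compound or Tyrode and ovalbumin (5 mg in 0.1 mL) were added. Incubation was 15 min at 37 °C with rocking, and supernatant was bioassayed. Unchallenged control gave spontaneous release. Values are % inhibition, mean of ≥4 samples; Student's t-test.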

Cavia porcellus [2] = species: Cavia porcellus; test: Inhibition of slow reacting substance of anaphylaxis (SRS-A) release from sensitized guinea pig chopped lung upon antigen challenge at 10 ug/mL; outline: as §1
Homo sapiens [3] = species: Homo sapiens; test: Inhibition of Slow reacting substance of anaphylaxis (SRS-A) mediator release form passively sensitized human lung upon antigen challenge at 1 ug/mL dose
Outline: (§2)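 Healthy human lung from carcinoma surgery was chopped into 0.5-mm cubes and passively sensitized 18 h at 18 °C with atopic serum from cocksfoot-pollen-allergic patients. Tissue was preincubated 5 min with compound, challenged with pollen extract (0.1 mL, 1000 noon units) and incubated as for guinea pig lung. Supernatant was bioassayed on guinea pig ileum, with mepyramine-treated (0.4 μg/mL) ileum for SRS-A. Values are % inhibition of mediator release.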

Homo sapiens [4] = species: Homo sapiens; test: Inhibition of Histamine mediator release form passively sensitized human lung upon antigen challenge at 1 ug/mL dose; outline: as §2
Homo sapiens [5] = species: Homo sapiens; test: Inhibition of Slow reacting substance of anaphylaxis (SRS-A) mediator release form passively sensitized human lung upon antigen challenge at 10 ug/mL dose; outline: as §2
Homo sapiens [6] = species: Homo sapiens; test: Inhibition of Histamine mediator release form passively sensitized human lung upon antigen challenge at 10 ug/mL dose; outline: as §2
Cavia porcellus [7] = test: Mean collapse time after pretreatment with compound and mepyramine divided by mean collapse time of mepyramine-dosed control animals at 50 mg/kg po dose
Outline: (§3)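 Modified Herxheimer test in conscious sensitized guinea pigs, 4-5 per group. Compound was given orally at 25, 50 or 100 mg/kg 2 or 4 h before antigen challenge. Some groups also received mepyramine 0.5 mg/kg sc 0.5 h before challenge. D = mean collapse time of treated/untreated controls; M+D = mean collapse time of compound+mepyramine/mepyramine-dosed controls.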

Cavia porcellus [8] = test: Mean collapse time after pretreatment with compound divided by mean collapse time of untreated control animals at 50 mg/kg po dose; outline: as §3
Cavia porcellus [9] = test: Time of dosing of compound before antigen challenge in conscious sensitized guinea pig at 50 mg/kg po dose; conditions: dose 50 mg/kg; outline: as §3

SMILES | Inhibition (Cavia porcellus [1]) | Inhibition (Cavia porcellus [2]) | further results
Cc1ccc(O)c(/C(=N\O)c2ccc(Cl)cc2)c1 | 25% | 32% | –
CCc1ccc(S(C)(=O)=O)c(C(=O)c2ccc(C)cc2)c1 | – | 11% | –
CCc1ccc([S+](C)[O-])c(C(=O)c2ccc(C)cc2)c1 (centres undefined) | 3% | 40% | Inhibition (Homo sapiens [3]): 75%; Inhibition (Homo sapiens [4]): 0%; Inhibition (Homo sapiens [5]): 100%; Inhibition (Homo sapiens [6]): 0%
CCc1ccc(/C(=N/O)c2ccc(Cl)cc2)c(O)c1 | – | 0% | –
CCc1ccc(C(O)c2ccc(F)cc2)c(O)c1 (centres undefined) | 5% | 34% | –
CCCc1cccc(C(=O)c2ccc(Cl)cc2)c1O | – | 0% | –
Cc1cccc(/C(=N/O)c2ccccc2)c1O | – | 0% | Inhibition (Homo sapiens [3]): 39%; Inhibition (Homo sapiens [4]): 8%; Inhibition (Homo sapiens [5]): 62%; Inhibition (Homo sapiens [6]): 15%
Cc1cccc(/C(=N/O)c2ccc(Cl)cc2)c1O | 52% | 52% | –
O=C(c1ccccc1)c1ccccc1O | – | 0% | –
CCc1cc([S+]([O-])c2ccc(C)cc2)c(O)cc1Cl (centres undefined) | – | 5% | –
CCc1ccc(C(=O)c2cccc(F)c2)c(O)c1 | – | 26% | –
CCc1cc(CC)c(O)c(C(=O)c2ccc(Cl)cc2)c1 | 9% | 38% | –
CCc1cccc(C(=O)c2ccc(Cl)cc2)c1O | – | 2% | –
Cc1ccc(C(=O)c2ccc(F)cc2)c(O)c1 | – | 10% | –
Cc1cccc(C(=O)c2ccc(Cl)cc2)c1O | 6% | 36% | Inhibition (Homo sapiens [3]): 100%; Inhibition (Homo sapiens [5]): 100%; Inhibition (Homo sapiens [6]): 0%
CCCc1cccc(C(=O)c2ccccc2)c1O | – | 0% | –
CCc1ccc(O)c(C(=O)c2cccc3ccccc23)c1 | – | 0% | –
CCc1ccc(O)c(C(=O)c2ccc(F)cc2)c1 | – | 1% | –
Cc1ccc(O)c(C(=O)c2ccccc2)c1 | 78% | 39% | –
CCc1ccc([S+](C)[O-])c(C(=O)c2ccc(Cl)cc2)c1 (centres undefined) | 1% | 36% | –
CCc1ccc(O)c(C(=O)c2ccc(Br)cc2)c1 | – | 10% | –
CC(=O)c1ccc(O)c(C(=O)c2ccc(Cl)cc2)c1 | 61% | 49% | –

SMILES | Inhibition (Cavia porcellus [1]) | Inhibition (Cavia porcellus [2]) | further results
CCc1ccc(OC)c(C(=O)c2ccc([N+](=O)[O-])cc2)c1 | – | 0% | Activity (Cavia porcellus [7]): 2.1; Activity (Cavia porcellus [8]): 0.8; Time (Cavia porcellus [9]): 2 h
Cc1ccc(C(=O)c2ccc(Cl)cc2)c(O)c1 | – | 0% | –
CCc1ccc(O)c(C(=O)c2cccc(Cl)c2)c1 | – | 0% | –
CCc1ccc(O)c(C(=O)c2ccccc2)c1 | – | 22% | Activity (Cavia porcellus [7]): 1.2; Activity (Cavia porcellus [8]): 2.5; Time (Cavia porcellus [9]): 2 h
CCc1cccc(C(=O)c2ccccc2)c1O | 92% | 37% | –
Cc1ccc(/C(=N/O)c2ccc(Cl)cc2)c(O)c1 | – | 0% | –
CCCc1ccc(O)c(/C(=N/O)c2ccc(Cl)cc2)c1 | – | 8% | –
CCc1ccc(O)c(/C(=N/O)c2ccc(Cl)c(Cl)c2)c1 | – | 2% | –
CCCCc1ccc(O)c(C(=O)c2ccc(Cl)cc2)c1 | – | 0% | –
CCc1ccc(C(=O)c2ccc(Cl)cc2)c(O)c1 | – | 8% | –
CCCc1ccc(O)c(C(=O)c2ccc(Cl)cc2)c1 | – | 0% | –
CCc1ccc(OC(C)=O)c(C(=O)c2ccc(Cl)cc2)c1 | – | 28% | –
CCc1ccc(OC(=O)c2ccccc2)c(C(=O)c2ccc(Cl)cc2)c1 | 32% | 71% | –
CCc1ccc(OC)c(C(=O)c2ccncc2)c1 | – | 0% | –
C=C(c1ccc(Cl)cc1)c1cc(CC)ccc1O | – | 3% | –
CCc1ccc(O)c(C(=O)c2ccco2)c1 | 0% | 32% | –
CCc1ccc(O)c(C(O)c2ccccc2)c1 (centres undefined) | 7% | 37% | –
CCc1ccc(C(=O)c2ccc(F)cc2)c(OC(C)=O)c1 | – | 9% | –
CCc1ccc(O)c(C(O)c2ccc(Cl)cc2)c1 (centres undefined) | – | 5% | –
C=C(c1ccccc1)c1cc(CC)ccc1O | – | 24% | –
CCc1ccc(O)c(Cc2ccc(Cl)cc2)c1 | 17% | 39% | –
CCc1ccc(SC)c(C(O)c2ccc(Cl)cc2)c1 (centres undefined) | – | 11% | –

SMILES | Inhibition (Cavia porcellus [1]) | Inhibition (Cavia porcellus [2]) | further results
CCc1ccc(O)c(C(=O)c2ccccc2Cl)c1 | – | 14% | –
CCc1ccc(OC)c(C(O)c2ccc(C)cc2)c1 (centres undefined) | – | 28% | –
CCc1ccc(O)c(C(=O)c2cccn2C)c1 | – | 0% | Activity (Cavia porcellus [7]): 2.3; Activity (Cavia porcellus [8]): 1.2; Time (Cavia porcellus [9]): 2 h
CCc1ccc(SC)c(C(=O)c2ccc(Cl)cc2)c1 | – | 29% | Activity (Cavia porcellus [7]): 2.3; Activity (Cavia porcellus [8]): 0.6
CCc1ccc(O)c(Sc2ccc(Cl)cc2)c1 | 31% | 31% | –
CCc1ccc(O)c(/C(=N/O)c2ccc(Cl)cc2)c1 | 28% | 51% | Inhibition (Homo sapiens [3]): 93%; Inhibition (Homo sapiens [4]): 0%; Inhibition (Homo sapiens [5]): 91%; Inhibition (Homo sapiens [6]): 0%
CCc1ccc(O)c(C(=O)c2cccc(C#N)c2)c1 | – | 21% | –
CCc1ccc(OC(C)=O)c(C(=O)c2ccc(C)cc2)c1 | 9% | 49% | –
CCc1ccc(O)c(C(=O)c2ccc(C)cc2)c1 | 53% | 76% | –
CCc1ccc(Cc2ccc(F)cc2)c(O)c1 | 33% | 34% | –
CCc1ccc(O)c(C(=O)c2ccncc2)c1 | – | 0% | –
CCc1ccc(/C(=N/O)c2ccc(F)cc2)c(O)c1 | 46% | 33% | –
C=C(c1ccc(F)cc1)c1ccc(CC)cc1O | 0% | 32% | –
CCc1ccc(O)c(C(=O)c2ccc(C)s2)c1 | – | 28% | –
CCc1ccc(O)c(C(=O)c2ccc(Cl)s2)c1 | – | 21% | –
Cc1ccc(O)c(C(=O)c2ccc(Cl)cc2)c1 | 0% | 46% | –
CCc1ccc(O)c(C(O)c2ccc([N+](=O)[O-])cc2)c1 (centres undefined) | 0% | 33% | –
Cc1cccc(C(=O)c2ccccc2)c1O | – | 0% | –
CCc1ccc(OC)c(C(OC)c2ccc(Cl)cc2)c1 (centres undefined) | 22% | 32% | –
CCc1ccc(O)c(C(=O)c2ccc(Cl)c(Cl)c2)c1 | – | 0% | –
CCc1cccc(/C(=N/O)c2ccccc2)c1O | – | 13% | –
CCc1ccc(O)c(C(=O)c2ccc([N+](=O)[O-])cc2)c1 | – | 5% | –

SMILES | Inhibition (Cavia porcellus [1]) | Inhibition (Cavia porcellus [2]) | further results
CCc1ccc([S+](C)[O-])c(C(=O)c2ccc(F)cc2)c1 (centres undefined) | 9% | 42% | –
CCc1ccc(O)c(/C(=N/O)c2ccc(Cl)cc2Cl)c1 | – | 0% | –
CCc1ccc(O)c(C(=O)c2ccc3ccccc3c2)c1 | – | 2% | –
CCc1ccc(S(C)(=O)=O)c(C(=O)c2ccc(Cl)cc2)c1 | – | 17% | –
CCc1ccc(SC)c(C(=O)c2ccccc2)c1 | 19% | 52% | –
O=C(c1ccc(Cl)cc1)c1ccccc1O | – | 0% | –
CCc1ccc(O)c(Cc2ccc(C)cc2)c1 | – | 0% | –
CCc1ccc(SC)c(C(=O)c2ccc(F)cc2)c1 | 14% | 31% | –
CCc1cccc(C(=O)c2ccc(Cl)cc2Cl)c1O | 8% | 44% | Inhibition (Homo sapiens [3]): 85%; Inhibition (Homo sapiens [4]): 20%; Inhibition (Homo sapiens [5]): 100%; Inhibition (Homo sapiens [6]): 60%
CCc1ccc(OC)c(C(=O)c2cc[n+]([O-])cc2)c1 | – | 0% | –
CCc1ccc(C(=O)O)c(C(=O)c2ccc(Cl)cc2)c1 | – | 20% | –
CCc1ccc(OC)c(C(=O)c2ccccn2)c1 | – | 0% | –
CCc1ccc(O)c(C(=O)c2ccccn2)c1 | 5% | 30% | –
CCc1ccc(O)c(Sc2ccccc2)c1 | – | 0% | –
CCc1ccc(O)c(Cc2ccccc2)c1 | 0% | 36% | Activity (Cavia porcellus [7]): 1.6; Activity (Cavia porcellus [8]): 3
CCc1ccc(O)c(C(=O)c2cccnc2)c1 | – | 27% | –
CCc1ccc(O)c([S+]([O-])c2ccccc2)c1 (centres undefined) | 36% | 36% | –
CCc1ccc(S(C)(=O)=O)c(C(=O)c2ccc(F)cc2)c1 | – | 27% | –
CCc1ccc(S(C)(=O)=O)c(C(=O)c2ccccc2)c1 | 13% | 35% | –
CCc1ccc(SC)c(C(=O)c2ccc(C)cc2)c1 | 0% | 32% | –
Cc1ccc(O)c(/C(=N/O)c2ccc(Cl)cc2)c1 | 59% | 40% | –
CCc1ccc(O)c(C(=O)c2ccc(Cl)cc2Cl)c1 | – | 0% | –
